Results published in ChEMBL document CHEMBL1134641, “Progress toward the development of a safe and effective agent for treating reentrant cardiac arrhythmias: synthesis and evaluation of ibutilide analogues with enhanced metabolic stability and diminished proarrhythmic potential” (2001).

How the values were obtained:
Canis familiaris [1] = species: Canis familiaris; assay: Atrial flutter cycle length (AFCLl) measured in canine just after inducing atrial flutter (AFL) termination by the compound; type: functional, Canis lupus familiaris, Heart
Canis familiaris [2] = assay: Atrial effective refractory period (AERP) measured in canine just after inducing atrial flutter (AFL) termination by the compound at a dose of 2.4 uM/kg; type: functional, Canis lupus familiaris, Heart
Canis familiaris [3] = assay: Atrial effective refractory period (AERP) measured in canine just after inducing atrial flutter (AFL) termination by the compound at a dose of 7.2 uM/kg; type: functional, Canis lupus familiaris, Heart
Canis familiaris [4] = assay: QT interval measured in canine 24-h Infarction model at a single intravenous dose of 2.4 uM/kg; type: functional, Canis lupus familiaris
Procedure, shortened: (§1)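 Dogs 24 h after two-stage LAD ligation. Compound in saline given iv in sequential doses (cumulative 0.24, 0.72, 2.4 µmol/kg); saline controls then given a single 2.4 µmol/kg iv dose. HR, IVR, BP, QT, spontaneous arrhythmias/min, ERPs and MAPD90 measured at baseline and 15 min after each dose. Means ± SEM, paired t-test, p≤0.05.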

Canis familiaris [5] = assay: QT interval measured in canine just after inducing atrial flutter (AFL) termination by the compound at a dose of 0.24 umol/kg; type: functional, Canis lupus familiaris, Heart
Canis familiaris [6] = assay: QT interval measured in canine just after inducing atrial flutter (AFL) termination by the compound at a dose of 0.6 umol/kg; type: functional, Canis lupus familiaris, Heart
Procedure, shortened: (§2)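 Conscious, sling-restrained dogs with chronically implanted electrodes, studied after 2 weeks of recovery. Sustained AFL (>5 min) induced. Compound in saline given iv every 5 min to cumulative 0.024-12.0 µmol/kg. At AFL termination, HR, QT (paced cycle length 300 ms), AERP and VERP measured. Measurements then taken 3 min after each further dose. Significance p≤0.05 vs baseline.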

Canis familiaris [7] = assay: QT interval measured in canine just after inducing atrial flutter (AFL) termination by the compound at a dose of 12.0 uM/kg; type: functional, Canis lupus familiaris, Heart; procedure, shortened: as §2
Canis familiaris [8] = assay: QT interval measured in canine just after inducing atrial flutter (AFL) termination by the compound at a dose of 2.4 uM/kg; type: functional, Canis lupus familiaris, Heart; procedure, shortened: as §2
Canis familiaris [9] = assay: QT interval measured in canine just after inducing atrial flutter (AFL) termination by the compound at a dose of 7.2 uM/kg; type: functional, Canis lupus familiaris, Heart; procedure, shortened: as §2
Canis familiaris [10] = assay: QT interval measured in canine just after inducing atrial flutter (AFL) termination by the compound at a dose of 9.6 uM/kg; type: functional, Canis lupus familiaris, Heart; procedure, shortened: as §2
Canis familiaris [11] = assay: Atrial effective refractory period (AEPR) measured in canine 24-h Infarction model at a single intravenous dose of 2.4 uM/kg; type: functional, Canis lupus familiaris, Cardiac atrium
Procedure, shortened: (§3)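 Male mongrel dogs (16-22 kg) with LAD permanently ligated in two stages; studied 24 h later. […] given IV in sequential doses to cumulative 0.24, 0.72, 2.4 µmol/kg. Saline controls (n=8) received vehicle, then a single IV 2.4 µmol/kg dose at the end. Measurements taken at baseline and 15 min after each dose. Means ± SEM, paired t-test, p ≤ 0.05.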

Canis familiaris [12] = assay: Atrial effective refractory period (AEPR) measured in canine 24-h Infarction model at an cumulative intravenous dose of 0.24 uM/kg; type: functional, Canis lupus familiaris, Cardiac atrium; procedure, shortened: as §3
Canis familiaris [13] = assay: Atrial effective refractory period (AERP) measured in canine just after inducing atrial flutter (AFL) termination by the compound at a dose of 0.24 umol/kg; type: functional, Canis lupus familiaris, Heart
Canis familiaris [14] = assay: Atrial MAPD90 measured in canine 24-h Infarction model at an cumulative intravenous dose of 2.4 uM/kg; type: functional, Canis lupus familiaris, Cardiac atrium; procedure, shortened: as §3
Canis familiaris [15] = assay: Number of canine in which sustained ventricular tachycardia (SVT) was observed in PES-induced arrhythmias at an cumulative intravenous dose of 0.72 uM/kg; type: functional, Canis lupus familiaris, Cardiac ventricle
Procedure, shortened: (§4)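 Male mongrel dogs (16-22 kg) with LAD ligated in two stages, studied 24 h later. Programmed electrical stimulation at baseline and 15 min after each iv dose in saline (cumulative 0.24, 0.72, 2.4 µmol/kg). Saline controls then received a single 2.4 µmol/kg iv dose. Responses scored as NI (≤15 beats), NSVT (>15 beats, ends within 30 s), SVT (>30 s, needing pacing or cardioversion) or VF. A positive response was repeated.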

Canis familiaris [16] = assay: Number of canine in which sustained ventricular tachycardia (SVT) was observed in PES-induced arrhythmias at an cumulative intravenous dose of 2.4 uM/kg; type: functional, Canis lupus familiaris, Cardiac ventricle; procedure, shortened: as §4
Canis familiaris [17] = assay: Number of canine in which sustained ventricular tachycardia (SVT) was observed in PES-induced arrhythmias at an single intravenous dose of 2.4 uM/kg; type: functional, Canis lupus familiaris, Cardiac ventricle; procedure, shortened: as §4
Canis familiaris [18] = assay: Idioventricular heart rate (IVR) measured in canine 24-h Infarction model at an cumulative intravenous dose of 0.72 uM/kg; type: functional, Canis lupus familiaris; procedure, shortened: as §3
Canis familiaris [19] = assay: Spontaneous arrhythmias measured in canine 24-h Infarction model at a single intravenous dose of 2.4 uM/kg; type: functional, Canis lupus familiaris; procedure, shortened: as §1
Canis familiaris [20] = assay: Number of canine in which nonsustained ventricular tachycardia (NSVT) was observed in PES-induced arrhythmias at an cumulative intravenous dose of 0.24 uM/kg; type: functional, Canis lupus familiaris, Cardiac ventricle; procedure, shortened: as §4
Canis familiaris [21] = species: Canis familiaris; assay: Heart Rate measured in canine just after inducing atrial flutter (AFL) termination by the compound; type: functional, Canis lupus familiaris
Canis familiaris [22] = assay: Heart Rate measured in canine just after inducing atrial flutter (AFL) termination by the compound at a dose of 0.24 umol/kg; type: functional, Canis lupus familiaris
Canis familiaris [23] = assay: Heart Rate measured in canine just after inducing atrial flutter (AFL) termination by the compound at a dose of 1.2 uM/kg; type: functional, Canis lupus familiaris
Canis familiaris [24] = assay: Heart Rate measured in canine just after inducing atrial flutter (AFL) termination by the compound at a dose of 12.0 uM/kg; type: functional, Canis lupus familiaris
Canis familiaris [25] = assay: Heart Rate measured in canine just after inducing atrial flutter (AFL) termination by the compound at a dose of 2.4 uM/kg; type: functional, Canis lupus familiaris
Canis familiaris [26] = assay: Heart Rate measured in canine just after inducing atrial flutter (AFL) termination by the compound at a dose of 4.8 uM/kg; type: functional, Canis lupus familiaris
Canis familiaris [27] = assay: Ventricular effective refractory (VEPR) period measured in canine 24-h Infarction model at an cumulative intravenous dose of 2.4 uM/kg; type: functional, Canis lupus familiaris, Heart
Procedure, shortened: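 Male mongrel dogs (16-22 kg) with LAD permanently ligated in two stages, studied 24 h after ligation. Compound given in saline (6.0 µmol/mL) as sequential intravenous doses to reach cumulative 0.24, 0.72 and 2.4 µmol/kg. VERP and other measurements taken at baseline and 15 min after each dose. Saline-dosed dogs served as controls. Results are means ± SEM, paired t-test, p ≤ 0.05.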

Canis familiaris [28] = assay: Ventricular effective refractory period ([…]) measured in canine just after inducing atrial flutter (AFL) termination by the compound at a dose of 4.8 uM/kg; type: functional, Canis lupus familiaris, Heart
Procedure, shortened: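 Conscious dogs, loosely restrained in a sling, with exteriorized electrode leads, studied 2 weeks after instrumentation. AFL was induced and counted as sustained if it lasted 5 min. Compound in saline given intravenously every 5 min to cumulative 0.024-12.0 µmol/kg. VERP was measured at AFL termination and 3 min after each dose. Results are means ± SEM versus baseline, p ≤ 0.05.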

Canis familiaris [29] = assay: Ventricular MAPD90 measured in canine 24-h Infarction model at a single intravenous dose of 2.4 uM/kg; type: functional, Canis lupus familiaris, Heart; procedure, shortened: as §1
Canis familiaris [30] = assay: Ventricular MAPD90 measured in canine 24-h Infarction model at an cumulative intravenous dose of 0.72 uM/kg; type: functional, Canis lupus familiaris, Heart; procedure, shortened: as §1
Canis familiaris [31] = assay: Ventricular MAPD90 measured in canine 24-h Infarction model at an cumulative intravenous dose of 2.4 uM/kg; type: functional, Canis lupus familiaris, Heart; procedure, shortened: as §1

With `CCN(CCCCCC(C)(C)F)CCC[C@H](O)c1ccc(NS(C)(=O)=O)cc1.O=C(O)/C=C/C(=O)O` the AFLCl (Canis familiaris [1]) was 165 ms, the AERP (Canis familiaris [2]) was 166 ms and the AERP (Canis familiaris [3]) was 162 ms. For the same compound, the QT interval (Canis familiaris [4]) was 238 ms, the QT interval (Canis familiaris [5]) was 196 ms and the QT interval (Canis familiaris [6]) was 208 ms. The QT interval (Canis familiaris [7]) was 200 ms, the QT interval (Canis familiaris [8]) was 213 ms and the QT interval (Canis familiaris [9]) was 205 ms. It also gave a QT interval (Canis familiaris [10]) of 204 ms, an AERP (Canis familiaris [11]) of 179 ms and an AERP (Canis familiaris [12]) of 149 ms. The AERP (Canis familiaris [13]) was 160 ms, the “Atrial MAPD90” value (Canis familiaris [14]) was 163 ms and the No. of canine (Canis familiaris [15]) was 2. For the same compound, the No. of canine (Canis familiaris [16]) was 0, the No. of canine (Canis familiaris [17]) was 1 and the IVR (Canis familiaris [18]) was 130 beats min-1. The PVCs (Canis familiaris [19]) was 53 number min-1, the No. of canine (Canis familiaris [20]) was 2 and the HR (Canis familiaris [21]) was 108 beats min-1. For the same compound, the HR (Canis familiaris [22]) was 128 beats min-1, the HR (Canis familiaris [23]) was 114 beats min-1 and the HR (Canis familiaris [24]) was 122 beats min-1. It also gave an HR (Canis familiaris [25]) of 113 beats min-1, an HR (Canis familiaris [26]) of 118 beats min-1 and a VERP (Canis familiaris [27]) of 185 ms. The VERP (Canis familiaris [28]) was 142 ms, the “Ventricular MAPD90” value (Canis familiaris [29]) was 201 ms and the “Ventricular MAPD90” value (Canis familiaris [30]) was 170 ms. The “Ventricular MAPD90” value (Canis familiaris [31]) was 185 ms.
